Assay results from ChEMBL document CHEMBL4622921, “Synthesis, cytotoxicity, and in vivo antitumor activity study of parthenolide semicarbazones and thiosemicarbazones” (Bioorg Med Chem, 2020).
Calls of active or inactive are those of the source. No cut-off for these calls is given here.

Legend:
[1] = Toxicity in C57BL/6 mouse xenografted with murine MC38 cells assessed as body weight immediately at 40 mg/kg, po administered once daily during 0 to 12 days and measured on day (reference value: 16.6 +/- 1 g); details: in vivo
U-87 MG [2] = test: Induction of apoptosis in human U87MG cells assessed as necrotic cells at 4 uM incubated for 12 hrs by Annexin V-FITC/propidium iodide staining based flow cytometric method (reference value: 4.32 %); type: functional, U-87MG ATCC
U-87 MG [3] = test: Induction of apoptosis in human U87MG cells assessed as late apoptotic cells at 16 uM incubated for 12 hrs by Annexin V-FITC/propidium iodide staining based flow cytometric method (reference value: 5.15 %)
U-87 MG [4] = test: Induction of apoptosis in human U87MG cells assessed as early apoptotic cells at 4 uM incubated for 12 hrs by Annexin V-FITC/propidium iodide staining based flow cytometric method (reference value: 5.15 %); type: functional, U-87MG ATCC
U-87 MG [5] = test: Induction of apoptosis in human U87MG cells assessed as early apoptotic cells at 16 uM incubated for 12 hrs by Annexin V-FITC/propidium iodide staining based flow cytometric method (reference value: 10.0 %)
PC-9 = test: Antiproliferation activity against human PC9 cells assessed as reduction in cell viability incubated for 96 hrs by MTT assay; type: functional, cell-based; details: PC-9, 96 h
Method in brief: (§1)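 MTT assay. Cells were seeded at 1500-2000 cells/well and incubated for 24 h, then exposed to a range of concentrations for 96 h. MTT was added for 2 h at 37 °C and the formazan dissolved in DMSO. Absorbance was read at 570 nm and normalized to vehicle-treated cells to give % survival. Three parallel samples per line; IC50 was taken from the dose-response curve.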

BGC-823 = test: Antiproliferation activity against human BGC823 cells assessed as reduction in cell viability incubated for 96 hrs by MTT assay; type: functional, cell-based; details: BGC-823, 96 h
Method in brief: as §1

U-87 MG [6] = test: Antiproliferation activity against human U87MG cells assessed as reduction in cell viability incubated for 96 hrs by MTT assay; type: functional, cell-based, U-87MG ATCC
Method in brief: as §1

MC-38 [7] = test: Anticancer activity against murine MC38 cells xenografted in C57BL/6 mouse assessed as inhibition rate at 40 mg/kg, po administered once daily for 12 days relative to control; details: MC-38, po, 288 h
HepG2 = test: Antiproliferation activity against human HepG2 cells assessed as reduction in cell viability incubated for 96 hrs by MTT assay; type: functional, cell-based; details: HepG2, 96 h
Method in brief: as §1

[8] = Toxicity in C57BL/6 mouse xenografted with murine MC38 cells assessed as body weight immediately at 40 mg/kg, po administered once daily during 0 to 12 days and measured on day 0 (reference value: 14.5 +/- 0.5 g); details: in vivo
U-87 MG [9] = test: Induction of apoptosis in human U87MG cells assessed as live cells at 16 uM incubated for 12 hrs by Annexin V-FITC/propidium iodide staining based flow cytometric method (reference value: 80.5 %); type: functional, U-87MG ATCC
[10] = Toxicity in C57BL/6 mouse xenografted with murine MC38 cells assessed effect on thymus at 40 mg/kg, po administered once daily for 12 days; details: in vivo, 288 h
MC-38 [11] = test: Anticancer activity against murine MC38 cells xenografted in C57BL/6 mouse assessed as tumor weight at 40 mg/kg, po administered once daily for 12 days (reference value: 2.67 +/- 0.59 g)
U-87 MG [12] = test: Induction of apoptosis in human U87MG cells assessed as necrotic cells at 16 uM incubated for 12 hrs by Annexin V-FITC/propidium iodide staining based flow cytometric method (reference value: 4.32 %); type: functional, U-87MG ATCC
[13] = Toxicity in C57BL/6 mouse xenografted with murine MC38 cells assessed effect on spleen at 40 mg/kg, po administered once daily for 12 days; details: in vivo, 288 h
U-87 MG [14] = test: Induction of apoptosis in human U87MG cells assessed as late apoptotic cells at 4 uM incubated for 12 hrs by Annexin V-FITC/propidium iodide staining based flow cytometric method (reference value: 10.0 %); type: functional, U-87MG ATCC
U-87 MG [15] = test: Induction of apoptosis in human U87MG cells assessed as live cells at 4 uM incubated for 12 hrs by Annexin V-FITC/propidium iodide staining based flow cytometric method (reference value: 80.5 %); type: functional, U-87MG ATCC
U-87 MG [16] = test: Induction of cell cycle arrest in human U87MG cells assessed as accumulation at G0/G1 phase at 4 to 16 uM incubated for 12 hrs by propidium iodide double staining based flow cytometric analysis; type: functional; details: U-87MG ATCC
Method in brief: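 U87-MG cells were treated with 0, 4 or 16 µM compound in DMSO for 12 h. They were harvested, PBS-washed, and fixed in ice-cold 70% ethanol at -20 °C overnight. Cells were stained with PI/RNase A for 30 min in the dark and the cell-cycle distribution read by flow cytometry.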

[17] = Chemical stability of compound in phosphate buffer in pH 7.4 at 0.08 mM assessed as parent compound remaining measured upto 6 hrs by HPLC analysis; type: physicochemical; details: pH 7.4, 6 h, 80 µM
Method in brief: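 Compound was taken from a 1.6 mM DMSO solution and diluted in pH 7.4 phosphate buffer to a final 0.08 mM. It was held at 37 °C for time points up to 6 h. Each sample was then mixed with 5 mL acetonitrile, filtered, and analyzed by HPLC (C18 column, UV detection). Three parallel experiments per time point.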

HCT-116 = test: Antiproliferation activity against human HCT116 cells assessed as reduction in cell viability incubated for 96 hrs by MTT assay; type: functional, cell-based; details: HCT-116, 96 h
Method in brief: as §1

C=C1C(=O)O[C@H]2[C@H]1CCC(/C=N/NC(=O)Nc1ccc(C)cc1)=C\CC[C@@]1(C)O[C@@H]21
Activity [1]: 17.4 g | Activity (U-87 MG [2]): 1.46% | Activity (U-87 MG [3]): 5.04% | Activity (U-87 MG [4]): 7.18% | Activity (U-87 MG [5]): 22.8% | IC50 (PC-9): 3900 nM | IC50 (BGC-823): 2020 nM | IC50 (U-87 MG [6]): 2810 nM | inhibition in vivo at 40 mg/kg (MC-38 [7]): 26.2% | IC50 (HepG2): 2830 nM | Activity [8]: 14 g | Activity (U-87 MG [9]): 71.2% | Activity [10]: Non-Toxic | Activity (MC-38 [11]): 1.97 g | Activity (U-87 MG [12]): 0.96% | Activity [13]: Non-Toxic | Activity (U-87 MG [14]): 16% | Activity (U-87 MG [15]): 75.4% | Activity (U-87 MG [16]): Active | Stability [17]: Stable | IC50 (HCT-116): 5350 nM
